What was measured:
KB = assay: Cytotoxicity against human KB cell line by clonogenic plating efficiency assay after 72 hrs; type: functional, cell-based
How it was run: (§1)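 Clonogenic assay: 1000 cells per well in 6-well dishes, exposed to free maytansinoids (0 to 3 nM) for 72 h, then medium replaced with fresh medium. Colonies grown 7-10 days after plating, fixed and stained with 0.2% crystal violet in 10% formalin/PBS, counted. Surviving fraction = colonies in drug-treated wells / colonies in control wells; IC50 in nM.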

SK-BR-3 = assay: Cytotoxicity against human SK-Br-3 cell line by clonogenic plating efficiency assay after 72 hrs; type: functional, cell-based; conditions: SK-BR-3, 72 h; how it was run: as §1
HCT-15 = assay: Cytotoxicity against human HCT15 cell line by clonogenic plating efficiency assay after 72 hrs; type: cell-based; conditions: HCT-15, 72 h
SW-620 = assay: Cytotoxicity against human SW620 cell line by clonogenic plating efficiency assay after 24 hrs; conditions: SW-620, 24 h
OVCAR-3 = assay: Cytotoxicity against human Ovcar3 cell line by clonogenic plating efficiency assay after 24 hrs; conditions: OVCAR-3, 24 h
A-375 = assay: Cytotoxicity against human A375 cell line by clonogenic plating efficiency assay after 72 hrs; type: functional, cell-based; conditions: A-375, 72 h
How it was run: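 Clonogenic survival: 1000 cells per well were plated and exposed to free or antibody-conjugated maytansinoid (0 to 3 nM) for 72 h. Medium was then replaced with fresh medium, and colonies grew for a total of 7-10 days after plating. Colonies were fixed and stained with 0.2% crystal violet in 10% formalin/PBS, then counted. Surviving fraction = colonies in drug-exposed wells / colonies in control wells.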

A549 = assay: Cytotoxicity against human A549 cell line by clonogenic plating efficiency assay after 72 hrs; type: functional, cell-based; conditions: A549, 72 h
MCF7 = assay: Cytotoxicity against human MCF7 cell line by clonogenic plating efficiency assay after 72 hrs; type: functional, cell-based; conditions: MCF7, 72 h
A-431 = assay: Cytotoxicity against human A431 cell line by clonogenic plating efficiency assay after 72 hrs; type: functional, cell-based; conditions: A-431, 72 h

Row | Compound | IC50 (KB) [nM] | IC50 (SK-BR-3) [nM] | further results
1 | COc1cc2cc(c1Cl)N(C)C(=O)CC(OC(=O)[C@H](C)N(C)C(=O)CC[C@@H](C)SSC)C1(C)OC1C(C)C1CC(O)(NC(=O)O1)C(OC)/C=C/C=C(\C)C2 (stereo partly specified) | 0.042 | 0.027 | –
2 | COc1cc2cc(c1Cl)N(C)C(=O)CC(OC(=O)[C@H](C)N(C)C(=O)CC[C@H](C)SSC)C1(C)OC1C(C)C1CC(O)(NC(=O)O1)C(OC)/C=C/C=C(\C)C2 (stereo partly specified) | 0.04 | 0.032 | –
3 | COc1cc2cc(c1Cl)N(C)C(=O)CC(OC(=O)[C@@H](C)N(C)C(=O)CCC(C)(C)SSC)C1(C)OC1C(C)C1CC(O)(NC(=O)O1)C(OC)/C=C/C=C(\C)C2 (stereo partly specified) | > 0.3 | > 0.3 | –
4 | COc1cc2cc(c1Cl)N(C)C(=O)CC(OC(=O)[C@H](C)N(C)C(=O)CCSSc1ccccc1)C1(C)OC1C(C)C1CC(O)(NC(=O)O1)C(OC)/C=C/C=C(\C)C2 (stereo partly specified) | 0.1 | – | –
5 | COc1cc2cc(c1Cl)N(C)C(=O)CC(OC(=O)[C@H](C)N(C)C(=O)CCC(C)(C)SSCCCC(=O)O)C1(C)OC1C(C)C1CC(O)(NC(=O)O1)C(OC)/C=C/C=C(\C)C2 (stereo partly specified) | 23 | 7.1 | –
6 | COc1cc2cc(c1Cl)N(C)C(=O)CC(OC(=O)[C@@H](C)N(C)C(=O)CC[C@H](C)SSC)C1(C)OC1C(C)C1CC(O)(NC(=O)O1)C(OC)/C=C/C=C(\C)C2 (stereo partly specified) | > 3 | > 3 | –
7 | COc1cc2cc(c1Cl)N(C)C(=O)CC(OC(=O)[C@@H](C)N(C)C(=O)CCCSSC)C1(C)OC1C(C)C1CC(O)(NC(=O)O1)C(OC)/C=C/C=C(\C)C2 (stereo partly specified) | 2 | – | –
8 | COc1cc2cc(c1Cl)N(C)C(=O)CC(OC(=O)[C@@H](C)N(C)C(=O)CCS)C1(C)OC1C(C)C1CC(O)(NC(=O)O1)C(OC)/C=C/C=C(\C)C2 (stereo partly specified) | > 3 | > 3 | –
9 | COc1cc2cc(c1Cl)N(C)C(=O)CC(OC(=O)[C@@H](C)N(C)C(=O)CCC(C)(C)S)C1(C)OC1C(C)C1CC(O)(NC(=O)O1)C(OC)/C=C/C=C(\C)C2 (stereo partly specified) | > 1 | 3.3 | –
10 | COc1cc2cc(c1Cl)N(C)C(=O)CC(OC(=O)[C@@H](C)N(C)C(=O)CCSSC)C1(C)OC1C(C)C1CC(O)(NC(=O)O1)C(OC)/C=C/C=C(\C)C2 (stereo partly specified) | 3 | 6 | –
11 | COc1cc2cc(c1Cl)N(C)C(=O)CC(OC(=O)[C@H](C)N(C)C(=O)CCSSC)C1(C)OC1C(C)C1CC(O)(NC(=O)O1)C(OC)/C=C/C=C(\C)C2 (stereo partly specified) | 0.029 | 0.014 | IC50 (HCT-15): 0.13 nM; IC50 (SW-620): 0.04 nM; IC50 (OVCAR-3): 0.05 nM; IC50 (A-375): 0.03 nM; IC50 (A549): 0.12 nM; IC50 (MCF7): < 0.03 nM; IC50 (A-431): < 0.03 nM
12 | COc1cc2cc(c1Cl)N(C)C(=O)CC(OC(=O)[C@H](C)N(C)C(=O)CCCSSC)C1(C)OC1C(C)C1CC(O)(NC(=O)O1)C(OC)/C=C/C=C(\C)C2 (stereo partly specified) | 0.0085 | 0.038 | –
13 | COc1cc2cc(c1Cl)N(C)C(=O)CC(OC(=O)[C@H](C)N(C)C(=O)CCSSC(C)CCC(=O)O)C1(C)OC1C(C)C1CC(O)(NC(=O)O1)C(OC)/C=C/C=C(\C)C2 (stereo partly specified) | 1.8 | 3.4 | –
14 | COc1cc2cc(c1Cl)N(C)C(=O)CC(OC(=O)[C@H](C)N(C)C(=O)CCC(C)S)C1(C)OC1C(C)C1CC(O)(NC(=O)O1)C(OC)/C=C/C=C(\C)C2 (stereo partly specified) | 0.077 | 0.031 | –
15 | COc1cc2cc(c1Cl)N(C)C(=O)CC(OC(=O)[C@H](C)N(C)C(=O)CCC(C)(C)SSC)C1(C)OC1C(C)C1CC(O)(NC(=O)O1)C(OC)/C=C/C=C(\C)C2 (stereo partly specified) | 0.0011 | 0.0032 | –
16 | COc1cc2cc(c1Cl)N(C)C(=O)CC(OC(=O)[C@H](C)N(C)C(=O)CCS)C1(C)OC1C(C)C1CC(O)(NC(=O)O1)C(OC)/C=C/C=C(\C)C2 (stereo partly specified) | 1.1 | 1.1 | –
17 | COc1cc2cc(c1Cl)N(C)C(=O)CC(OC(=O)[C@H](C)N(C)C(=O)CCC(C)(C)S)C1(C)OC1C(C)C1CC(O)(NC(=O)O1)C(OC)/C=C/C=C(\C)C2 (stereo partly specified) | 0.29 | 0.12 | –
18 | COc1cc2cc(c1Cl)N(C)C(=O)CC(OC(=O)[C@H](C)N(C)C(=O)CCSSCCC(=O)N(C)[C@@H](C)C(=O)OC1CC(=O)N(C)c3cc(cc(OC)c3Cl)C/C(C)=C/C=C/C(OC)C3(O)CC(OC(=O)N3)C(C)C3OC13C)C1(C)OC1C(C)C1CC(O)(NC(=O)O1)C(OC)/C=C/C=C(\C)C2 (stereo partly specified) | 0.14 | 0.1 | –
19 | COc1cc2cc(c1Cl)N(C)C(=O)CC(OC(=O)[C@@H](C)N(C)C(=O)CC[C@@H](C)SSC)C1(C)OC1C(C)C1CC(O)(NC(=O)O1)C(OC)/C=C/C=C(\C)C2 (stereo partly specified) | 2.4 | 2.2 | –
20 | COc1cc2cc(c1Cl)N(C)C(=O)CC(OC(=O)[C@H](C)N(C)C(=O)CCC(C)(C)SSC(C)(C)CCC(=O)N(C)[C@@H](C)C(=O)OC1CC(=O)N(C)c3cc(cc(OC)c3Cl)C/C(C)=C/C=C/C(OC)C3(O)CC(OC(=O)N3)C(C)C3OC13C)C1(C)OC1C(C)C1CC(O)(NC(=O)O1)C(OC)/C=C/C=C(\C)C2 (stereo partly specified) | 0.0016 | 0.0012 | –
21 | COc1cc2cc(c1Cl)N(C)C(=O)CC(OC(=O)[C@@H](C)N(C)C(=O)CCC(C)SSC)C1(C)OC1C(C)C1CC(O)(NC(=O)O1)C(OC)/C=C/C=C(\C)C2 (mixture of isomers) | 1.2 | 0.22 | –
22 | COc1cc2cc(c1Cl)N(C)C(=O)CC(OC(=O)[C@H](C)N(C)C(=O)CCC(C)SSC)C1(C)OC1C(C)C1CC(O)(NC(=O)O1)C(OC)/C=C/C=C(\C)C2 (mixture of isomers) | 0.011 | 0.0042 | –
23 | COc1cc2cc(c1Cl)N(C)C(=O)C[C@H](OC(=O)[C@H](C)N(C)C(C)=O)[C@]1(C)O[C@H]1[C@H](C)[C@@H]1C[C@@](O)(NC(=O)O1)[C@H](OC)/C=C/C=C(\C)C2 [MAYTANSINE] | 0.034 | 0.03 | IC50 (HCT-15): 0.75 nM; IC50 (SW-620): > 0.1 nM; IC50 (OVCAR-3): 0.1 nM; IC50 (A-375): 0.037 nM; IC50 (A549): 0.16 nM; IC50 (MCF7): 0.044 nM; IC50 (A-431): 0.04 nM
24 | COc1cc2cc(c1Cl)N(C)C(=O)CC(O)C1(C)OC1C(C)C1CC(O)(NC(=O)O1)C(OC)/C=C/C=C(\C)C2 (stereo unspecified) [MAYTANSINOL] | > 3 | 1.2 | –
25 | COc1cc2cc(c1Cl)N(C)C(=O)CC(OC(=O)[C@H](C)N(C)C(=O)CSSC)C1(C)OC1C(C)C1CC(O)(NC(=O)O1)C(OC)/C=C/C=C(\C)C2 (stereo partly specified) [METHYLDITHIOACETYL MAYTANSINOID] | 0.19 | – | –

From ChEMBL document CHEMBL1138066, “Semisynthetic maytansine analogues for the targeted treatment of cancer” (J Med Chem, 2006)
